Experimental data pooled from the literature.
Protocols differ between the studies behind these lines.
Target: Mitotic checkpoint serine/threonine-protein kinase BUB1 (BUB1, Homo sapiens, UniProt O43683)

COc1cnc(Nc2cccc(S(N)(=O)=O)c2)nc1N1CCN(c2ccccc2)C(=O)C1
remaining binding (binding, competition with immobilised ligand; 1 µM): 79%

C[C@@H]1CCN(c2nccc(-c3cnn4ncccc34)n2)C1
remaining binding (binding; 1 µM): 71%

CCOCCn1cc(C(=O)Nc2ccc(-n3nc(-c4cccnc4)cc3C(F)(F)F)cn2)ccc1=O
remaining binding (cell-free assay, competition with immobilised ligand; 1 µM): 79%

O=C(c1ccc(Nc2ncc(Cl)c(-c3ccc(Cl)s3)n2)cc1)N1CCC(N2CCCC2)CC1
remaining binding (binding, competition with immobilised ligand; 1 µM): 65%

CCc1ccccc1C(=O)Nc1n[nH]c2c(C)c(F)c(C3C(C#N)=C(C)N(C)C(C)=C3C#N)cc12
remaining binding (cell-free assay, competition with immobilised ligand; 1 µM): 100%

C=CC(=O)N1CCC(C(=O)NCC(=O)N2CCN(c3nc(-c4cnc(N)nc4C(F)F)nc(N4CCOCC4)n3)CC2)CC1
remaining binding (binding, competition with immobilised ligand; 1 µM): 77%

C[C@@]1(Cc2ccc(C#N)cc2)C(=O)N(c2cc(Cl)cc(Cl)c2)c2ncc(C(=O)NC3(c4nc(C5CCC5)no4)CC3)n21
remaining binding (cell-free assay, competition with immobilised ligand; 1 µM): 100%

CC1CCCN1c1nccc(-c2cnn3ncccc23)n1 (stereo not shown)
remaining binding (binding; 1 µM): 100%

CS(=O)(=O)N1CCCC(NC(=O)[C@H](CCC2CCCCC2)NC(=O)c2ccc(CNc3ncnc4c3nnn4-c3ccccc3)cc2)C1 (stereo partly shown)
remaining binding (cell-free assay, competition with immobilised ligand; 0.1 µM): 100%

CN(CCCC(F)(F)F)c1nccc(-c2cnn3ncccc23)n1
remaining binding (binding; 1 µM): 91%

O=C(c1ccc(Nc2nccc(-c3cc4ccccc4s3)n2)cc1)N1CCC(N2CCCC2)CC1
remaining binding (binding, competition with immobilised ligand; 1 µM): 45%

c1cnn2ncc(-c3ccnc(N4CCC45COC5)n3)c2c1
remaining binding (binding; 1 µM): 46%

FC(F)(F)Oc1cccc(-c2cnc3ccc(-c4ccncc4)nn23)c1
remaining binding (cell-free assay, competition with immobilised ligand; 5 µM): 13%

COc1cc(-c2cn(C3CCc4c(F)cccc4N(CC(F)(F)F)C3=O)nn2)ccc1-n1cnc(C)c1 (stereo not shown)
remaining binding (cell-free assay, competition with immobilised ligand; 1 µM): 100%

O=C(NCCCN1CCOCC1)c1ccc(Nc2ncc(Cl)c(-c3ccc(Cl)s3)n2)cc1
remaining binding (binding, competition with immobilised ligand; 1 µM): 80%

CNCc1ccccc1-c1csc([C@@H](C)Nc2nc(C)nc3cc(OC)c(OC)cc23)c1
remaining binding (cell-free assay, competition with immobilised ligand; 1 µM): 100%

N[C@@H]1CCN(c2nccc(-c3cnn4ncccc34)n2)C1
remaining binding (binding; 1 µM): 93%

C[C@@H](c1ccc(-n2cnc3c(N)ncnc32)cc1)N1CCc2nn(C)c(Cc3ccccc3)c2C1=O
remaining binding (binding, competition with immobilised ligand; 0.1 µM): 91%

CN(C)c1ncc(F)c(-c2cnn3ncccc23)n1
remaining binding (binding; 1 µM): 100%

Nc1ncc2c(n1)-c1c([nH]c3ccc(C#CC4CC4)cc13)CCCC2
remaining binding (binding, competition with immobilised ligand; 1 µM): 78%

CN(C)c1nccc(-c2cnc3ncccn23)n1
remaining binding (binding; 1 µM): 78%

O=C(Nc1c[nH]nc1C(=O)NC1CCNCC1)c1cc(F)cc(F)c1
remaining binding (binding, competition with immobilised ligand; 1 µM): 100%
